Here are results for 20 compounds from ChEMBL document CHEMBL1132472, “Synthesis and pharmacological evaluation of some 8-cyanopyrido[3', 2':4,5]thieno[3,2-d]triazine derivatives as inhibitors of nitric oxide and eicosanoid biosynthesis” (J Med Chem, 1999).

For assay [1], the species on record is Mus musculus. The experiment in a line: (§1) Ability to inhibit the accumulation of PGE-2 in stimulated murine peritoneal macrophages. Type of assay: functional. In outline:
(§2)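 Mouse peritoneal macrophages were elicited by ip thioglycolate (10%) and collected by lavage 4 days later. Adherent cells were stimulated with E. coli LPS (10 µg/mL) at 37 °C for 24 h with compound or vehicle. Supernatant PGE₂ was measured by radioimmunoassay. IC50 was calculated from at least four significant concentrations (n = 6).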

The species entered for assay [2] is Mus musculus. The experiment in a line: (§3) Ability to inhibit the generation of NO by stimulated murine peritoneal macrophages. Type of assay: functional, organism-based. A digest of the protocol: (§4)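 Thioglycolate-elicited mouse peritoneal macrophages (lavage 4 days after ip 10% thioglycolate), adhered 2 h at 37 °C in arginine (1 mM)-containing buffered medium with 10% FBS. Cells stimulated with E. coli LPS 10 µg/mL for 24 h at 37 °C with test compound or vehicle. Supernatant nitrite measured fluorimetrically. IC50 from ≥4 concentrations (n = 6). Mean ± SEM.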

The species named for assay [3] is Mus musculus. The description is as §3. In kind it is functional. On the set-up: concentration or dose not given beside the values. A digest of the protocol: as §4
For assay [4], the species on record is Mus musculus. The description is as §1. Type of assay: functional. Details: concentration or dose not given beside the values. A digest of the protocol:
as §2

Assay [5] is filed under the species Mus musculus. The experiment in a line: Compound was evaluated to inhibit PGE-2 accumulation in simulated macrophages. In kind it is functional. A digest of the protocol: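 Adherent thioglycolate-elicited mouse peritoneal macrophages were stimulated with E. coli LPS (10 µg/mL) for 24 h at 37 °C in the presence of compound at 10 µM or vehicle. Supernatant PGE₂ was measured by radioimmunoassay and expressed as % inhibition, mean ± SEM, n = 6-9.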

Assay [6] concerns the target T1, Nitric oxide synthase, inducible (Mus musculus) (UniProt P29477).
T1 sequence (whole entry): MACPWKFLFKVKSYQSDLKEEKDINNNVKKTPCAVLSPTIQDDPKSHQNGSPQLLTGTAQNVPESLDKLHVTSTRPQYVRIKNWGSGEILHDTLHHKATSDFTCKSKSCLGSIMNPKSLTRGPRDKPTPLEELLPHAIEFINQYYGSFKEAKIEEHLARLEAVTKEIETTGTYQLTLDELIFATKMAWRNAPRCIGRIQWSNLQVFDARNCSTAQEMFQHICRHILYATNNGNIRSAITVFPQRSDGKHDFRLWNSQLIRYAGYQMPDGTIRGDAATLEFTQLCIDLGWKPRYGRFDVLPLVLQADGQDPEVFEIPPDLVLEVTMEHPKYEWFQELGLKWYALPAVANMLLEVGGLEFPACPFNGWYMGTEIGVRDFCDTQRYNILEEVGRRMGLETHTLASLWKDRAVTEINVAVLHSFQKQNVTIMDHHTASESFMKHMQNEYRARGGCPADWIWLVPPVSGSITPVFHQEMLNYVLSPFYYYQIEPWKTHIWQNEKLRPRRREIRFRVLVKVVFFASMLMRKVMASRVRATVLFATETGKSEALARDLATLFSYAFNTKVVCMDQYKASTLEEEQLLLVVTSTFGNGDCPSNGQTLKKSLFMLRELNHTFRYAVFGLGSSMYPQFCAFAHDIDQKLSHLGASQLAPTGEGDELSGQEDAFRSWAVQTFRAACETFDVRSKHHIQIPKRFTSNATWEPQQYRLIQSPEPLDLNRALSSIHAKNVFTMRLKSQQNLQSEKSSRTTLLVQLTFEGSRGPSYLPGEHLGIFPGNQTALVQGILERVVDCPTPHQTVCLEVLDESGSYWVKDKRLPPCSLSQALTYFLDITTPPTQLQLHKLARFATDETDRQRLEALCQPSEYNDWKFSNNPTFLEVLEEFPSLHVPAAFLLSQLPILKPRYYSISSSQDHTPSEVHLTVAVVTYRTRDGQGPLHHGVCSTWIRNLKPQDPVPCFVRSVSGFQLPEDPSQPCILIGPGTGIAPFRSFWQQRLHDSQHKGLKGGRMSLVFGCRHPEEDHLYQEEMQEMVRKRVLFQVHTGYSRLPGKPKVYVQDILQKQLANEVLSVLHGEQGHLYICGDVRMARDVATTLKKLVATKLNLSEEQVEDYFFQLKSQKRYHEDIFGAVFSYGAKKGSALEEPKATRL
The experiment in a line: In vitro activity at a concentration of 10 uM against Inducible nitric oxide synthase (iNOS).

The species named for assay [7] is Mus musculus. The experiment in a line: Compound was evaluated to inhibit Nitrite accumulation in simulated macrophages. In kind it is functional.
The target in assay [8] is Prostaglandin G/H synthase 1 (Homo sapiens) (UniProt P23219). The experiment in a line: In vitro activity at a concentration of 10 uM against Prostaglandin G/H synthase 1. A digest of the protocol:
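Microsomes were prepared by 2000g spin for 5 min, then 100000g for 100 min, both at 4 °C. Microsomes (20 µg protein/tube) were incubated with arachidonic acid plus compound at 10 µM or vehicle. TXB₂ formed was measured by radioimmunoassay.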

Assay [9] has as its target T2, Prostaglandin G/H synthase 2 (Mus musculus) (UniProt Q05769).
T2 sequence (whole entry): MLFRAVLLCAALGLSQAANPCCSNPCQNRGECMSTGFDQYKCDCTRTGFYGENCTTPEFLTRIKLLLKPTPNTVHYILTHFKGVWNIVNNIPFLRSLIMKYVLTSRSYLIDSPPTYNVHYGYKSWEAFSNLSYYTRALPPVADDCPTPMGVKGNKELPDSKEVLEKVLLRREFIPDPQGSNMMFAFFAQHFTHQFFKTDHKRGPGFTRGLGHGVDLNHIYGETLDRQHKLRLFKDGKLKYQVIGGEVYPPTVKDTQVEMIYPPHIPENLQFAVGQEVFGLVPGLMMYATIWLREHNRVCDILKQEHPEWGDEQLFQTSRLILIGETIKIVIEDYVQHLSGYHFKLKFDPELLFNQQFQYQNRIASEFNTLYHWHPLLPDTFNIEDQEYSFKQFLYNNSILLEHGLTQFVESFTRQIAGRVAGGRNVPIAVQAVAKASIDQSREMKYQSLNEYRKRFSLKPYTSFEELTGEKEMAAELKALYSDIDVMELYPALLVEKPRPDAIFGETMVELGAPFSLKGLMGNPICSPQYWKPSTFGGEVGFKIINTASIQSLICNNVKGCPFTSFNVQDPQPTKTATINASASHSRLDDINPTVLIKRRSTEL
The experiment in a line: In vitro activity at a concentration of 10 uM against Prostaglandin G/H synthase 2.

Sequence of Prostaglandin G/H synthase 1 (Homo sapiens) (P23219 whole entry): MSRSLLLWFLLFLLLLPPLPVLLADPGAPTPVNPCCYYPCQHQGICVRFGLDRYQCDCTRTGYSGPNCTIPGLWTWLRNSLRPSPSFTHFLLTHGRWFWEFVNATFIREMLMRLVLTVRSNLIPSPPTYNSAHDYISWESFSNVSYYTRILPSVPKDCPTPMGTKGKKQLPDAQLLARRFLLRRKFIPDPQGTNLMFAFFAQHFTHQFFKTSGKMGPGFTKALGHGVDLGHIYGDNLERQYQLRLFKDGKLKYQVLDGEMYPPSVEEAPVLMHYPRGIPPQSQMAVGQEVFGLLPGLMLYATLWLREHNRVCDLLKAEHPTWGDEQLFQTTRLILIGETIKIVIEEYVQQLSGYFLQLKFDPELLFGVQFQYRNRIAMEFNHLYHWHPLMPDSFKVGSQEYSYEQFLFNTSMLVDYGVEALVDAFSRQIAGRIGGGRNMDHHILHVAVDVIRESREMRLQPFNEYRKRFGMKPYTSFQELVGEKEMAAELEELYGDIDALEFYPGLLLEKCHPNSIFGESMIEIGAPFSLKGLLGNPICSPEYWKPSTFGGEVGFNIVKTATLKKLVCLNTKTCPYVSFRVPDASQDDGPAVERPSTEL

The IC50 is the concentration at which inhibition is half-maximal. With `C[C@@H]1C[C@H]2[C@@H]3CCC4=CC(=O)C=C[C@]4(C)[C@@]3(F)[C@@H](O)C[C@]2(C)[C@@]1(O)C(=O)CO` [DEXAMETHASONE], the IC50 was 1 nM in the assay filed under Mus musculus [1] and 35.8 nM in the assay listed under Mus musculus [2].
The Inhibition is the percentage by which the read-out fell short of the control. On to `CN1CCN(c2nnnc3c2sc2nc(NCc4ccccc4)c(C#N)cc23)CC1`, for which the results for the Inhibition in the assay filed under Mus musculus [3] and in the assay listed under Mus musculus [4] were 14.1% and 56.4%, respectively.
As for `CC1CCN(c2nnnc3c2sc2nc(N4CCOCC4)c(C#N)cc23)CC1`, the Inhibition in the assay filed under Mus musculus [3] was 88.7%; in the assay filed under Mus musculus [4], 89.6%. For the same compound, the results for the half-inhibitory concentration (IC50) in the assay listed under Mus musculus [5] and in the assay listed under Mus musculus [7] were 600 nM and 3400 nM, respectively. This compound also had an Activity (pM of citrulline min-1 (mg of protein)-1) in assay [6] of 13.1. In [8], this compound returned an Activity ((ng of TXB2) (mg of protein)-1) of 130. For the same compound, the Activity ((ng of PGE2) (mg of protein)-1) in assay [9] worked out at 13.
For `COc1ccc2c(c1)c(CC(=O)O)c(C)n2C(=O)c1ccc(Cl)cc1`, the Activity ((ng of TXB2) (mg of protein)-1) in assay [8] came out at 63.8.
As for `N#Cc1cc2c(nc1NCc1ccccc1)sc1c(Br)nnnc12`, the Inhibition in the assay listed under Mus musculus [3] stood at 12.2%; in the assay listed under Mus musculus [4], 0.4%.
`N=C(N)NN` [PIMAGEDINE]: the Activity (pM of citrulline min-1 (mg of protein)-1) in [6] amounted to 5.4. In the assay filed under Mus musculus [2], this compound showed an IC50 of 25100 nM.
For `N#Cc1cc2c(nc1N)sc1c(Cl)nnnc12`, the figures for the Inhibition in the assay filed under Mus musculus [3] and in the assay listed under Mus musculus [4] were 13.9% and 1%, respectively.
`N#Cc1cc2c(nc1N1CCOCC1)sc1c(N3CCNCC3)nnnc12`: the Inhibition in the assay listed under Mus musculus [3] amounted to 43.3%; in the assay listed under Mus musculus [4], 31.3%. The same compound had an Activity (pM of citrulline min-1 (mg of protein)-1) in assay [6] of 15.1. In assay [8], this compound returned an Activity ((ng of TXB2) (mg of protein)-1) of 149. The compound further came in with an Activity ((ng of PGE2) (mg of protein)-1) in assay [9] of 16.5.
Consider `CC(=O)c1ccc(N2CCN(c3nnnc4c3sc3nc(N5CCOCC5)c(C#N)cc34)CC2)cc1`, for which the Inhibition in the assay filed under Mus musculus [3] was determined as 45.6%; in the assay listed under Mus musculus [4], 34.6%. The compound further displayed an Activity (pM of citrulline min-1 (mg of protein)-1) in [6] of 14.2. The compound further yielded an Activity ((ng of TXB2) (mg of protein)-1) in assay [8] of 142. The compound further gave an Activity ((ng of PGE2) (mg of protein)-1) in [9] of 16.6.
`N#Cc1cc2c(nc1N1CCC(Cc3ccccc3)CC1)sc1c(Cl)nnnc12`: the Inhibition worked out at 48.8% in the assay filed under Mus musculus [3] and 57.9% in the assay filed under Mus musculus [4]. The same compound yielded an Activity (pM of citrulline min-1 (mg of protein)-1) in assay [6] of 13.1. In assay [8], this compound displayed an Activity ((ng of TXB2) (mg of protein)-1) of 128.
In the case of `CC(=O)c1ccc(N2CCN(c3nc4sc5c(Cl)nnnc5c4cc3C#N)CC2)cc1`, the Inhibition is given as 44.7% in the assay filed under Mus musculus [3] and 94.5% in the assay filed under Mus musculus [4]. Moreover, the values for the concentration for half-maximal inhibition (IC50) in the assay listed under Mus musculus [1] and in the assay filed under Mus musculus [2] were 900 nM and 11200 nM, respectively. In [6], this compound gave an Activity (pM of citrulline min-1 (mg of protein)-1) of 14.1. The Activity ((ng of TXB2) (mg of protein)-1) in assay [8] came out at 104.
Consider `N#Cc1cc2c(nc1N1CCOCC1)sc1c(N3CCSCC3)nnnc12`, for which the Inhibition in the assay listed under Mus musculus [3] is 31.4%; in the assay listed under Mus musculus [4], 36.1%.
For the compound `N#Cc1cc2c(nc1NCc1ccccc1)sc1c(N3CCOCC3)nnnc12`, the Inhibition in the assay filed under Mus musculus [3] is 41.1%; in the assay listed under Mus musculus [4] it was 28.5%.
On to `CS(=O)(=O)Nc1ccc([N+](=O)[O-])cc1OC1CCCCC1` [NS-398], for which the half-maximal inhibitory concentration (IC50) in the assay listed under Mus musculus [1] came out at 3.1 nM.
Consider `CC(=O)c1ccc(N2CCN(c3nnnc4c3sc3nc(N5CCN(Cc6ccccc6)CC5)c(C#N)cc34)CC2)cc1`, for which the Inhibition in the assay filed under Mus musculus [3] was 51.6%; in the assay filed under Mus musculus [4] it was 50.1%. Further, the Activity (pM of citrulline min-1 (mg of protein)-1) in assay [6] was found to be 13.5. The Activity ((ng of TXB2) (mg of protein)-1) in assay [8] was 134. Further, the Activity ((ng of PGE2) (mg of protein)-1) in assay [9] was determined as 15.8.
On to `N#Cc1cc2c(nc1N1CCOCC1)sc1c(Cl)nnnc12`, for which the Inhibition is 51.8% in the assay listed under Mus musculus [3] and 59.5% in the assay filed under Mus musculus [4]. In assay [6], the Activity (pM of citrulline min-1 (mg of protein)-1) turned out to be 14. In [8], the Activity ((ng of TXB2) (mg of protein)-1) was found to be 112.
Take `CC1CCN(c2nc3sc4c(Cl)nnnc4c3cc2C#N)CC1`: the values for the Inhibition in the assay listed under Mus musculus [3] and in the assay listed under Mus musculus [4] were 6.1% and 49%, respectively. This compound returned an Activity ((ng of TXB2) (mg of protein)-1) in [8] of 130.
For `CC(=O)c1ccc(N2CCN(c3nnnc4c3sc3nc(N5CCC(C)CC5)c(C#N)cc34)CC2)cc1`, the Inhibition is listed as 42.6% in the assay filed under Mus musculus [3] and 45.6% in the assay listed under Mus musculus [4]. Further, in [6], the Activity (pM of citrulline min-1 (mg of protein)-1) stood at 12.5. Besides, in assay [8], the Activity ((ng of TXB2) (mg of protein)-1) amounted to 127. The same compound had an Activity ((ng of PGE2) (mg of protein)-1) in [9] of 14.3.
The matching figures for `CC1CCN(c2nc3sc4c(N5CCC(C)CC5)nnnc4c3cc2C#N)CC1`: 37.8%, 52.1%, 12.4, 124 and 13.9.
The matching figures for `CN1CCN(c2nnnc3c2sc2nc(N4CCN(Cc5ccccc5)CC4)c(C#N)cc23)CC1`: 50.6%, 55.1%, 13.1, 123 and 14.6.
